Consider 35 compounds from ChEMBL document CHEMBL1129629, “Orally active, nonpeptide vasopressin V2 receptor antagonists: a novel series of 1-[4-(benzoylamino)benzoyl]-2,3,4,5-tetrahydro-1H-benzazepines and related compounds” (J Med Chem, 1996).

Assay [1] deals with T1, Vasopressin V2 receptor (Rattus norvegicus, UniProt Q00788). The experiment in a line: Compound was tested for its ability to displace [3H]AVP from its specific binding sites in rat Kidney (AVP-V2 receptor). The method in brief: (§1)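 Radioligand competition with [3H]AVP on plasma membrane preparations, rat liver for V1a and rat kidney for V2. […] Assays run in duplicate. Reported intraassay variation is under 3% and interassay variation under 20%.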

Assay [2] addresses T2, Vasopressin V1a receptor (Rattus norvegicus, UniProt P30560). The experiment in a line: Compound was tested for its ability to displace [3H]AVP from its specific binding sites in Rat liver (AVP-V1a receptor). In a few lines:
as §1

Assay [3] deals with Rattus norvegicus. In words: Dose(mg/kg) required for a 3-fold increase in the 2-h urine volume over the control rats. It is filed as functional. The method in brief: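 Hydrated conscious rats, compound given orally at three or four doses. Spontaneously voided urine collected every 2 h over 8 h. ED3 (mg/kg) read from the dose–response curve as the dose giving a 3-fold rise in 2-h urine volume over control rats. ">" means no 3-fold rise at the highest dose tested.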

For assay [4], the target named is T1, Vasopressin V2 receptor. In words: Displacement of [3H]-AVP from its AVP-V2 receptor binding site in rat kidney. In a few lines:
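Radioligand competition with [3H]AVP on plasma membrane preparations, rat liver for V1a and rat kidney for V2. Assays run in duplicate. Reported intraassay variation is under 3% and interassay variation under 20%.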
Background: Loss of bound radioactivity is the signal in a displacement assay; it reports binding, not function.

In assay [5] the target is T2, Vasopressin V1a receptor. The experiment in a line: Displacement of [3H]AVP from AVP-V1a receptor binding site in rat liver. The method in brief: as §1
The subject of assay [6] is Rattus norvegicus. The experiment in a line: UV values mean 2-h urine volume (mL) when the compound was administered orally at a dose of 10 mg/kg. It is filed as functional. The settings on record: route oral. The method in brief: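 Conscious rats dosed orally at 10 mg/kg, with urine voided spontaneously. The value is urine volume (mL) collected over the first 2 h, given as mean ± SEM of 4 rats and set against control rats (n = 4).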

By IC50 is commonly meant the concentration at which inhibition is half-maximal. Read a low IC50 as greater potency.

Bounds are passed on as bounds.

T1 sequence (Q00788 whole entry): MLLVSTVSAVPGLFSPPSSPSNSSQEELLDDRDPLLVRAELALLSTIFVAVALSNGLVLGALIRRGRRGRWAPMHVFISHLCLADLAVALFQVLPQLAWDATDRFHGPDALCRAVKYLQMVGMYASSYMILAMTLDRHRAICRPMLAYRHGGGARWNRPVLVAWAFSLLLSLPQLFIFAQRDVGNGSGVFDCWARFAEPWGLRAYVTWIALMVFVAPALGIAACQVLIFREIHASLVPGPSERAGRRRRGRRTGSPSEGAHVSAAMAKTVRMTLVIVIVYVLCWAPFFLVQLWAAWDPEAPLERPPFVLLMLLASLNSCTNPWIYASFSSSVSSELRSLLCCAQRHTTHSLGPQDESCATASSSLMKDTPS
T2 sequence (P30560 whole entry): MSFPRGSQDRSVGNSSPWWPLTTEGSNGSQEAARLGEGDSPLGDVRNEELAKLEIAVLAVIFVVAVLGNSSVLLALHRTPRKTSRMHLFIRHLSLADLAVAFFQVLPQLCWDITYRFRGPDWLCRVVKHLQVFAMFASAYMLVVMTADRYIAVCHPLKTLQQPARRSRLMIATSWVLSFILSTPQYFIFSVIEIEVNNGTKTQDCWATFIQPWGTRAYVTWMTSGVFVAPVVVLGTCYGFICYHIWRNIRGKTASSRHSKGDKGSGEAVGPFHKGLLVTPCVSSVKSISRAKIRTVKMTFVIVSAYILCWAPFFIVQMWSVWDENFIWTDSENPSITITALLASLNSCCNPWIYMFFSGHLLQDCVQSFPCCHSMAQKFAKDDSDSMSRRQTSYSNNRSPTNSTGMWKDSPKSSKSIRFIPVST

`CC(=O)O/N=C1\CCCN(C(=O)c2ccc(NC(=O)c3ccccc3C)cc2)c2ccccc21`: the concentration for half-maximal inhibition (IC50) in assay [1] came out at 58 nM; in assay [2] it was 2300 nM. Also, the ED3 in assay [3] is more than 30 mg/kg.
As for `Cc1cccc(C(=O)Nc2ccc(C(=O)N3CCCc4ccccc43)cc2)c1`, the IC50 came out at 680 nM in assay [4] and 3100 nM in assay [5].
The like results for `O=C(c1ccc(NS(=O)(=O)c2ccccc2)cc1)N1CCCCc2ccccc21` were, in that order, 1600 nM and 2500 nM.
In the case of `CN(C)C1CCCN(C(=O)c2ccc(NC(=O)c3ccccc3Cl)cc2)c2ccccc21` (stereo not drawn), the IC50 in assay [4] turned out to be 27 nM; in assay [5], 3000 nM. In assay [3], this compound had an ED3 of 4.2 mg/kg. This compound yielded an Activity in assay [6] of 7 mL.
With `Cc1ccccc1C(=O)Nc1ccc(C(=O)N2CCCC(O)c3ccccc32)cc1` (stereo not drawn), the IC50 in assay [4] turned out to be 29 nM; in assay [5], 140 nM. Further, the Activity in assay [6] was determined as 3.6 mL.
`O=C(Nc1cccc(C(=O)N2CCCc3ccccc32)c1)c1ccccc1`: the IC50 is 40000 nM in assay [4] and more than 100000 nM in assay [5].
As for `CCCNC1CCCN(C(=O)c2ccc(NC(=O)c3ccccc3C)cc2)c2ccccc21` (stereo not drawn), the IC50 turned out to be 50 nM in assay [4] and 890 nM in assay [5]. The same compound returned an ED3 in assay [3] of 6.6 mg/kg. In assay [6], this compound gave an Activity of 5.6 mL.
As for `O=C(Nc1ccc(C(=O)N2CCCCc3ccccc32)cc1)Oc1ccccc1`, the half-maximal inhibitory concentration (IC50) in assay [1] stood at 790 nM; in assay [2] it was 7800 nM.
Take `Cc1ccccc1C(=O)Nc1ccc(C(=O)N2CCN(C)c3ccccc32)cc1`: the IC50 in assay [4] was 400 nM; in assay [5] it was 5100 nM.
`CCCN(C)C1CCCN(C(=O)c2ccc(NC(=O)c3ccccc3C)cc2)c2ccccc21` (stereo not drawn): the IC50 in assay [4] was found to be 22 nM; in assay [5] it was 1200 nM. This compound also gave an ED3 in assay [3] of 4.9 mg/kg. In assay [6], this compound came in with an Activity of 8.3 mL.
As to `CN(C)C1CCCN(C(=O)c2ccc(NC(=O)c3ccccc3N)cc2)c2ccccc21` (stereo not drawn), the IC50 in assay [4] is 190 nM; in assay [5], 1900 nM.
For the compound `CCNC1CCCN(C(=O)c2ccc(NC(=O)c3ccccc3C)cc2)c2ccccc21` (stereo not drawn), the IC50 in assay [4] came to 29 nM; in assay [5], 1600 nM. Besides, the ED3 in assay [3] stood at 8 mg/kg. The Activity in assay [6] worked out at 5.4 mL.
With `O=C(Nc1ccc(C(=O)N2CCCc3ccccc32)cc1)c1ccc(Cl)cc1Cl`, the IC50 in assay [4] was 250 nM; in assay [5], more than 100000 nM.
On the same counts, the results for `COc1ccccc1C(=O)Nc1ccc(C(=O)N2CCCc3ccccc32)cc1` are 2100 nM and 1910 nM.
The like results for `COc1ccc(C(=O)Nc2ccc(C(=O)N3CCCc4ccccc43)cc2)cc1` were, in that order, 1800 nM and 2200 nM.
Take `CC(=O)NC1CCCN(C(=O)c2ccc(NC(=O)c3ccccc3C)cc2)c2ccccc21` (stereo not drawn): the IC50 is 150 nM in assay [4] and 3200 nM in assay [5]. For the same compound, the ED3 in assay [3] is more than 30 mg/kg.
As to `CN(C)C1CCCN(C(=O)c2ccc(NC(=O)c3ccc(Cl)cc3Cl)cc2)c2ccccc21` (stereo not drawn), the IC50 in assay [4] came out at 13 nM; in assay [5] it was 1300 nM.
For `O=C(Nc1ccc(C(=O)N2CCCC(N3CCCCC3)c3ccccc32)cc1)c1ccccc1Cl` (stereo not drawn), the IC50 in assay [4] came out at 140 nM; in assay [5], 2800 nM.
The like results for `CCCCOc1ccc(C(=O)Nc2ccc(C(=O)N3CCCc4ccccc43)cc2)cc1` were, in that order, more than 100000 nM and more than 100000 nM.
Regarding `CNC(=O)NC1CCCN(C(=O)c2ccc(NC(=O)c3ccccc3C)cc2)c2ccccc21` (stereo not drawn), the IC50 in assay [4] was determined as 96 nM; in assay [5], 2800 nM.
Take `Cc1ccccc1C(=O)Nc1ccc(C(=O)N2CCCC(N(C)CC#N)c3ccccc32)cc1` (stereo not drawn): the IC50 was found to be 25 nM in assay [4] and 3200 nM in assay [5]. The ED3 in assay [3] is more than 30 mg/kg.
With `Cc1ccccc1C(=O)Nc1ccc(C(=O)N2CCCC(N(C)CC(N)=O)c3ccccc32)cc1` (stereo not drawn), the ED3 in assay [3] came out at 6.4 mg/kg. The Activity in assay [6] amounted to 6.2 mL.
Take `CNC1CCCN(C(=O)c2ccc(NC(=O)c3ccccc3C)cc2)c2ccccc21` (stereo not drawn): the IC50 was determined as 24 nM in assay [4] and 720 nM in assay [5]. In assay [3], this compound yielded an ED3 of 4.6 mg/kg. This compound also gave an Activity in assay [6] of 8.3 mL.
Regarding `CC(C)C(=O)Nc1ccc(C(=O)N2CCCc3ccccc32)cc1`, the IC50 in assay [4] is 8100 nM; in assay [5], 2400 nM.
For `Cc1cccc(C(=O)Nc2ccc(C(=O)N3CCCC(N(C)C)c4ccccc43)cc2)c1` (stereo not drawn), the IC50 is 14 nM in assay [4] and 2400 nM in assay [5]. Moreover, the ED3 in assay [3] was more than 30 mg/kg.
The like results for `CCOC(=O)CN(C)C1CCCN(C(=O)c2ccc(NC(=O)c3ccccc3C)cc2)c2ccccc21` (stereo not drawn) were, in that order, 29 nM, 980 nM and more than 30 mg/kg.
For the compound `O=C(Nc1ccc(C(=O)N2CCCc3ccccc32)cc1)c1cccc([N+](=O)[O-])c1`, the half-inhibitory concentration (IC50) in assay [4] worked out at 760 nM; in assay [5] it was 16000 nM.
On the same counts, the results for `CC(=O)Nc1ccc(C(=O)N2CCCc3ccccc32)cc1` are more than 100000 nM and 74000 nM.
As for `O=C(CCc1ccccc1)Nc1ccc(C(=O)N2CCCc3ccccc32)cc1`, the IC50 in assay [4] amounted to 6100 nM; in assay [5], 2300 nM.
On the same counts, the results for `Cc1ccccc1C(=O)Nc1ccc(C(=O)N2CCOCc3ccccc32)cc1` are 300 nM and 630 nM.
Regarding `CN(C)C1CCCN(C(=O)c2ccc(NC(=O)c3ccccc3[N+](=O)[O-])cc2)c2ccccc21` (stereo not drawn), the half-maximal inhibitory concentration (IC50) in assay [4] is 71 nM; in assay [5], 2600 nM.
`Cc1ccccc1C(=O)Nc1ccc(C(=O)N2CCN(C)Cc3ccccc32)cc1`: the IC50 was 170 nM in assay [4] and 1800 nM in assay [5].
As for `O=C(Nc1ccc(C(=O)N2CCCc3ccccc32)cc1)c1ccsc1`, the IC50 in assay [4] and in assay [5] was 1700 nM in each case.
On to `CN(C)C1CCCN(C(=O)c2ccc(NC(=O)c3ccccc3)cc2)c2ccccc21` (stereo not drawn), for which the figures for the IC50 in assay [4] and in assay [5] were 27 nM and 3000 nM, respectively. This compound displayed an ED3 in assay [3] of more than 30 mg/kg.
As to `Cc1ccccc1C(=O)Nc1ccc(C(=O)N2CCCC(N(C)C)c3ccccc32)cc1` (stereo not drawn) [MOZAVAPTAN], the half-inhibitory concentration (IC50) in assay [5] was 1400 nM. The compound also registered an ED3 in assay [3] of 3.8 mg/kg. The compound further had an Activity in assay [6] of 12.3 mL.
